Experiment [1] has as its system Mus musculus. Nature of the experiment: Antinociceptive activity against intrathecally dosed ICR-CD1 mouse by radiant heat tail flick test. Format: functional. Summed up:
(§1)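 Male ICR-CD1 mice (17–25 g), single i.c.v. or i.t. injection; tail-flick latency to radiant heat. Antinociception as %MPE = (Test − Control)/(10 − Control) × 100. Dose-response curves from at least three groups of 8–10 mice, each mouse used once; ED50 with 95% C.I. in pmol/mouse.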

Experiment [2] deals with Mus musculus. Nature of the experiment: Reduction in tolerance acquisition in ICR-CD1 mouse assessed as compound antinociception effect at 125 to 2500 pmol, icv administered on day 1 and repeated on day 2 measured on day 2 by radiant heat tail flick test. Format: functional. Details: scale not given: the % may be the effect or the level left. Summed up:
(§2)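 Tolerance test in male ICR-CD1 mice given i.c.v. The highest dose of the day-1 dose-response curve is given on day 1 and repeated 24 h later in the same mice. Radiant-heat tail-flick %MPE is recorded each day, and mice with no significant day-to-day difference are classed as not tolerant.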

The subject of experiment [3] is Mus musculus. The experiment in a line: Reduction in tolerance acquisition in ICR-CD1 mouse assessed as compound antinociception effect at 125 to 2500 pmol, icv administered on day 1 and repeated on day 2 measured on day 1 by radiant heat tail flick test. Details: scale not given: the % may be the effect or the level left. The format is functional. Summed up: as §2

Experiment [4] concerns Mus musculus. The experiment in a line: Ratio of ED50 for antinociception activity in icv dosed ICR-CD1 mouse to ED50 for antinociception activity in intrathecally dosed ICR-CD1 mouse by radiant heat tail flick test. The format is functional. In outline: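 ED50 values (pmol/mouse) come from radiant-heat tail-flick dose-response curves in male ICR-CD1 mice after i.c.v. or i.t. injection, with %MPE read-out and at least three groups of 8–10 mice per curve. The ratio is i.c.v. ED50 divided by i.t. ED50.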
A general note: Hot-plate and tail-flick tests time the reaction to a heat stimulus.

Experiment [5] deals with Mus musculus. Nature of the experiment: Reduction in tolerance acquisition in ICR-CD1 mouse assessed as compound antinociception effect at 125 to 2500 pmol intrathecally administered on day 1 and repeated on day 2 measured on day 1 by radiant heat tail flick test. The format is functional. Details: scale not given: the % may be the effect or the level left.
For experiment [6], the system named is Mus musculus. Nature of the experiment: Reduction in tolerance acquisition in ICR-CD1 mouse assessed as compound antinociception effect at 125 to 2500 pmol intrathecally administered on day 1 and repeated on day 2 measured on day 2 by radiant heat tail flick test. Details: scale not given: the % may be the effect or the level left. The format is functional.

The subject of experiment [7] is Mus musculus. Nature of the experiment: Antinociceptive activity against icv dosed ICR-CD1 mouse by radiant heat tail flick test. Format: functional. In outline:
as §1

Experiment [8] deals with Cannabinoid receptor 1/Mu-type opioid receptor (Homo sapiens) (UniProt P21554+P35372). The experiment in a line: Induction of human MOPR/CB1receptor internalization transiently expressed in HEK293 cells at 1 uM after 30 mins by immunofluorescence assay. The format is cell-based. In outline: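 HEK-293 cells were transiently transfected with human MOP and CB1 cDNA (16 μg per 2 million cells) and seeded into chamber slides 24 h later. After a further 24 h, cells were exposed to ligand (1 μM) for 30 min. They were then fixed in 4% paraformaldehyde and incubated overnight at 4°C with MOP- and CB1-selective primary antibodies. Fluorescent secondaries (red MOP, green CB1) were applied, and receptor location was imaged by confocal microscopy.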

The subject of experiment [9] is Mus musculus. The experiment in a line: Antinociceptive activity in ICR-CD1 mouse at 250 pmol administered intrathecally by radiant heat tail flick test. The format is functional.
For experiment [10], the system named is Mus musculus. Nature of the experiment: Antinociceptive activity in ICR-CD1 mouse at 2500 pmol, icv by radiant heat tail flick test. Format: functional.
The test system of experiment [11] is Mus musculus. Nature of the experiment: Antinociceptive activity in ICR-CD1 mouse at 250 pmol, icv by radiant heat tail flick test. The format is functional.
Experiment [12] deals with Mus musculus. The experiment in a line: Antinociceptive activity in ICR-CD1 mouse at 2500 pmol administered intrathecally by radiant heat tail flick test. Format: functional.
Experiment [13] concerns Mus musculus. The experiment in a line: Reduction in tolerance acquisition in ICR-CD1 mouse assessed as compound antinociception effect at 125 to 2500 pmol, icv administered on day 1 and repeated after 48 hrs measured on day 3 by radiant heat tail flick test. The format is functional. Details: scale not given: the % may be the effect or the level left.
For experiment [14], the system named is Mus musculus. The experiment in a line: Reduction in tolerance acquisition in ICR-CD1 mouse assessed as compound antinociception effect at 125 to 2500 pmol, icv administered on day 1 measured after 24 hrs by radiant heat tail flick test. Format: functional. Details: scale not given: the % may be the effect or the level left.

The source made the active and inactive calls. No cut-off for these calls is given here.

With `Cc1c(C(=O)NC2CCN(C(=O)N[C@H]3CC[C@@]4(O)[C@H]5Cc6ccc(O)c7c6[C@@]4(CCN5C)[C@H]3O7)CC2)nn(-c2ccc(Cl)cc2Cl)c1-c1ccc(Cl)cc1`, the values for the ED50 in the experiment with Mus musculus [1] and in the experiment with Mus musculus [7] were 559 pmol and 1219 pmol, respectively. Moreover, the Activity is reported as 33.85% in the experiment with Mus musculus [2], 64.27% in the experiment with Mus musculus [3], 73.55% in the experiment with Mus musculus [5] and 66.01% with Mus musculus [6]. Further, the “Ratio ED50” value with Mus musculus [4] was 2.18.
With `CNC(=O)COCC(=O)NCCCCNC(=O)COCC(=O)N1CCC(NC(=O)c2nn(-c3ccc(Cl)cc3Cl)c(-c3ccc(Cl)cc3)c2C)CC1`, the outcome in experiment [8] was inactive. For the same molecule, the Activity in the experiment on Mus musculus [9], in the experiment on Mus musculus [10], in the experiment on Mus musculus [11] and with Mus musculus [12] was 20% in each case.
Consider `Cc1c(C(=O)NC2CCN(C(=O)COCC(=O)NCCCCCCNC(=O)COCC(=O)N[C@H]3CC[C@@]4(O)[C@H]5Cc6ccc(O)c7c6[C@@]4(CCN5C)[C@H]3O7)CC2)nn(-c2ccc(Cl)cc2Cl)c1-c1ccc(Cl)cc1`, for which, in experiment [8], the outcome was Active. The ED50 in the experiment on Mus musculus [1] is recorded as 19 pmol; in the experiment with Mus musculus [7], 189 pmol. Also, the Activity is recorded as 86.33% with Mus musculus [2], 95.43% in the experiment with Mus musculus [3], 78.51% with Mus musculus [5] and 79.58% with Mus musculus [6]. Moreover, in the experiment with Mus musculus [4], the “Ratio ED50” value is 9.86.
Take `Cc1c(C(=O)NC2CCN(C(=O)COCC(=O)N[C@H]3CC[C@@]4(O)[C@H]5Cc6ccc(O)c7c6[C@@]4(CCN5C)[C@H]3O7)CC2)nn(-c2ccc(Cl)cc2Cl)c1-c1ccc(Cl)cc1`: the result in experiment [8] was Active. The ED50 in the experiment on Mus musculus [1] stood at 27 pmol; in the experiment with Mus musculus [7], 523 pmol. In addition, the Activity is 63.7% in the experiment on Mus musculus [2], 77.72% in the experiment with Mus musculus [3], 81.72% in the experiment on Mus musculus [5] and 73.41% in the experiment on Mus musculus [6]. The “Ratio ED50” value in the experiment on Mus musculus [4] amounted to 19.48.
With `Cc1c(C(=O)NC2CCN(C(=O)COCC(=O)NCCCCCCCNC(=O)COCC(=O)N[C@H]3CC[C@@]4(O)[C@H]5Cc6ccc(O)c7c6[C@@]4(CCN5C)[C@H]3O7)CC2)nn(-c2ccc(Cl)cc2Cl)c1-c1ccc(Cl)cc1`, the outcome in experiment [8] was inactive. The Activity with Mus musculus [13] is reported as 72.81%; in the experiment on Mus musculus [14] it was 47%; in the experiment on Mus musculus [3], 89.75%; in the experiment on Mus musculus [5], 92.2%; in the experiment with Mus musculus [6], 87.91%. For the same molecule, the ED50 in the experiment with Mus musculus [1] is on record as 5 pmol; with Mus musculus [7], 9 pmol. Besides, the “Ratio ED50” value in the experiment with Mus musculus [4] is listed as 1.8.
On to `Cc1c(C(=O)NN2CCCCC2)nn(-c2ccc(Cl)cc2Cl)c1-c1ccc(Cl)cc1`, for which the outcome in the experiment on Mus musculus [10] and in the experiment with Mus musculus [12] was inactive.
For the molecule `Cc1c(C(=O)NC2CCN(C(=O)COCC(=O)NCCNC(=O)COCC(=O)N[C@H]3CC[C@@]4(O)[C@H]5Cc6ccc(O)c7c6[C@@]4(CCN5C)[C@H]3O7)CC2)nn(-c2ccc(Cl)cc2Cl)c1-c1ccc(Cl)cc1`, in experiment [8], the outcome was Active. The ED50 with Mus musculus [1] was determined as 42 pmol; in the experiment on Mus musculus [7], 55 pmol. Moreover, the Activity is given as 66.99% in the experiment on Mus musculus [2], 83.47% in the experiment on Mus musculus [3], 98.33% with Mus musculus [5] and 72.5% in the experiment with Mus musculus [6]. Further, the “Ratio ED50” value in the experiment with Mus musculus [4] worked out at 1.31.
As to `CNC(=O)COCC(=O)NCCCCCNC(=O)COCC(=O)N[C@H]1CC[C@@]2(O)[C@H]3Cc4ccc(O)c5c4[C@@]2(CCN3C)[C@H]1O5`, the result in experiment [8] was Active. For the same molecule, the ED50 is 106 pmol in the experiment with Mus musculus [1] and 108 pmol with Mus musculus [7]. The Activity in the experiment with Mus musculus [2] turned out to be 24.14%; in the experiment on Mus musculus [3], 82.15%; in the experiment on Mus musculus [5] it was 75.98%; in the experiment on Mus musculus [6], 39.54%. Besides, the “Ratio ED50” value in the experiment with Mus musculus [4] was determined as 1.01.

The values above are taken from ChEMBL document CHEMBL2401645, “Bivalent ligands that target μ opioid (MOP) and cannabinoid1 (CB1) receptors are potent analgesics devoid of tolerance” (2013).
